ADAM10 inh = inhibits human ADAM10 | recombinant ADAM10, EDANS/DABCYL FRET peptide cleavage, 3 h | inhibition, % at 7 µM | 370,000 tested, 0.62% active | AID 720582;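 active = inhibition above a per-campaign cutoff equal to the mean of compounds falling between control-based bounds plus 3 SD, cut at about 20% in these data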;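 note: 0% = DMSO wells while the 100% control is not disclosed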
ADAM17 inh = ADAM17 inhibition, QFRET primary screen. P78536. recombinant ADAM17, EDANS/DABCYL FRET peptide cleavage. inhibition, % at 6.95 µM. 370,000 tested, 0.83% active;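 active = inhibition above the mean of compounds lying between control limits plus 3 SD, set per campaign, cut at about 8.5% in these data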;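 note: 0% = DMSO-only wells as the low control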
Target sequence (P78536 215-824 limits assumed): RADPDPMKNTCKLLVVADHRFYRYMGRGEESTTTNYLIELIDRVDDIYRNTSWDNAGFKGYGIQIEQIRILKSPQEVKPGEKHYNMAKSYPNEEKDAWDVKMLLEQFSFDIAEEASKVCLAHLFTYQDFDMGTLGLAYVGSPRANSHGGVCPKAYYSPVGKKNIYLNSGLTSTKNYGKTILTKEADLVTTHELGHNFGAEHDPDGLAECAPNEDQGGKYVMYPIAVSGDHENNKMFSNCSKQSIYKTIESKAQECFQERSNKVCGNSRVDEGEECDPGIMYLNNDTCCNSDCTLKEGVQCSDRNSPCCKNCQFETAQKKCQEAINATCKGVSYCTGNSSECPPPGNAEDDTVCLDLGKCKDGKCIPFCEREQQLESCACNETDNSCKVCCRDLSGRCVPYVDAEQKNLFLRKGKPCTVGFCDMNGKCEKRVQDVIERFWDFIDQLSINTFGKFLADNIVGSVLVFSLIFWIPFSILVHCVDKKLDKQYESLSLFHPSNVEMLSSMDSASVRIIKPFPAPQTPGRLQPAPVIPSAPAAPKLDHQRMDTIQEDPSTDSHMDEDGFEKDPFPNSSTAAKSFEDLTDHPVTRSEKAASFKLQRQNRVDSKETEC
NR3A LBD binder = modulators (binders) of human NR3A ligand-binding domain | NR3A LBD differential scanning fluorimetry, Tm shift; 0% = protein alone, 100% = glycine-bound protein | Tm shift relative to glycine control, % at 25 µM | 340,000 tested, 2.5% active;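 active = melting temperature shift of at least 10% of the positive control shift, at one fixed dose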
MT1-MMP act inh = blocks activation of human MT1-MMP; 360,000 tested, 0.061% active; HT1080 RFP-PRO-GFP cells, GFP/RFP ratio fluorescence, overnight; percent of plate control window, DMSO zero; GFP/RFP ratio change, % at 20 µM; P50281; AID 651647;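 active = GFP/RFP ratio change of at least 30% with cell ATP level not reduced by more than half and red fluorescence within 50% of control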
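Read-out: GFP/RFP fluorescence ratio; Test system: RFP-PRO-GFP reporter HT1080 cells; Compound dosing: single-point 20 µM compound, 1% DMSO; Times: overnight compound exposure at 37 °C.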
MPTP inh = blocks calcium-induced mitochondrial swelling | isolated mouse mitochondria, Ca2+ swelling absorbance, 30 min | inhibition, % at 10 µM | 360,000 tested, 1.4% active | AID 602449;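 active = inhibition of 50% or more, scaled per plate between neutral and stimulator controls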;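 note: 0% = DMSO wells given calcium and 100% = 1 mM EGTA wells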
SKN-1 block = C. elegans SKN-1 inhibition. C. elegans VP596 Pgst-4::GFP/RFP ratio, acrylamide-induced, 24 h. inhibition, % at 21.8 µM. 360,000 tested, 0.49% active. AID 624304;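 active = interference check ratio from 0.5 to 1.5 plus GFP to RFP signal ratio inhibition reaching or exceeding a fixed threshold, cut at about 30% in these data, passing the limit was not always enough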
Starred values were filed as active, the others as inactive; i = inactive; . = not tested or not shown. In the library only some 4.7% were active in any assay of this set; here they are far more common.

SMILES	ADAM10 inh	ADAM17 inh	NR3A LBD binder	MT1-MMP act inh	MPTP inh	SKN-1 block
CCC(CC)c1nn2c(N)c(/C=C3\C=Nc4ccccc43)c(=O)nc2s1	-2	-2	11*	0	12	-6
O=C(COc1ccccc1)Nc1ccc(NC(=O)c2ccco2)cc1	-2	-2	9	0	2	3
Cc1cccn2c(=O)c3cc(C#N)c(=NC(=O)c4cccs4)n(CCCOC(C)C)c3nc12	i	-382	-3	3	6	1
C#CCNS(=O)(=O)c1ccc(F)cc1Br	-5	1	0	-2	-2	16
COCCCn1c(C)c(C(C)=O)cc(NC(=O)c2ccccc2)c1=O	0	1	-2	1	0	0
O=C(N/N=C/c1ccc2c(c1)OCO2)c1cc(-c2ccc(F)cc2)nc2ccccc12	-7	-1	25*	-6	7	12
O=C(Nc1nc(-c2ccc(Cl)s2)cs1)c1ccccc1	10	3	15*	-21	3	49*
CCOC(=O)c1cccc(NC(=O)c2ccc(NC(=O)c3ccco3)cc2)c1	1	0	31*	3	0	-3
CCC(C)Nc1nc(Cl)nc(NCCOc2ccccc2)n1 (stereo not drawn)	3	3	13*	-4	0	2
Cc1ccc(C(=O)O)cc1NC(=O)C1=CSCCO1	-1	-4	21*	3	0	-4
Clc1ccccc1-c1nnc(-c2ccccc2Cl)o1	2	-4	2	-2	0	67*
C=CCn1c(SCC(=O)Nc2cc(C)on2)nc2sc(C)c(C)c2c1=O	5	2	21*	-3	0	32
CCOC(=O)CC(=O)CSc1nc2c(c(C)c1C#N)CCC2	-78	-24	20*	3	-3	1
CC(C)CNC(=S)NNC(=O)CC(C)O (stereo not drawn)	4	0	-2	2	0	5
Cc1ccc(OCC(=O)N(Cc2cccc(Cl)c2)C2CCS(=O)(=O)C2)cc1C (stereo not drawn)	3	-2	2	-2	0	-7
COc1ccc(/C=C2/SC(=O)N(CCNC(=O)C3COc4ccccc4O3)C2=O)cc1 (stereo not drawn)	-4	0	-1	4	6	8
Cc1cccc(S(=O)(=O)NC(=O)C2(C)CCN2C(=O)Cc2ccsc2)c1 (stereo not drawn)	8	2	.	-2	0	0
Cc1nn(-c2ccccc2)c(Cl)c1/C=N/NS(=O)(=O)c1ccc(Br)cc1	14	7	17*	1	41	9
Cc1ccc(C(=O)NC2CC(C)(C)NC(C)(C)C2)cc1S(=O)(=O)N1CCOCC1	-2	1	-4	2	2	1
CC(=O)c1cc(-c2cccc(C(C)C)c2)c(=O)n2c1CCC2	-2	-2	.	.	.	.
N/C(=N\OC(=O)c1ccccc1Br)c1ccc([N+](=O)[O-])cc1	8	4	11*	0	0	-14
c1cc(-c2cc3cc4c(cc3cn2)OCO4)cs1	-9	-6	0	7	0	22
CC1(C)Oc2ccc3ccc(=O)oc3c2C[C@H]1O[C@@H]1O[C@H](CO)[C@@H](O)[C@H](O)[C@H]1O	i	-122	-4	1	-3	5
O=[N+]([O-])c1cccc(N/N=C/c2cccc(O)c2O)c1	8	3	21*	8	-3	1
CCOc1ccc(Br)cc1S(=O)(=O)N1CCCN(C)CC1	-6	1	0	-8	-1	-2
CCn1c(SCC(=O)N2CCCc3ccccc32)nc2c(c1=O)SC(C)C2 (stereo not drawn)	-10	-1	-14	-6	0	3
CCCCCCCCOC(=O)c1c(CSC(=N)N)n(C)c2cc(Br)c(OC(C)=O)cc12	-3	-2	40*	-11	0	13
Clc1ccc(-c2nc3cc(CN4CCCCC4)ccc3o2)cc1	-5	-9	0	0	0	77*
Cc1[nH]nc(SCC(=O)Nc2cccc(O)c2)c1[N+](=O)[O-]	-4	-3	22*	1	0	1

Source: PubChem (several laboratories)
